Results: PubChem BioAssay AID504403 (Broad Institute, 2011)
The source made the active and inactive calls.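 How the source made its calls: active means active in every replicate test, each curve reaching caspase activation of 10% of the positive control signal; inconclusive means replicate tests disagree, some active and some inactive; inactive means inactive in every replicate test.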

Test: Bax/Bak-independent caspase signal in fibroblasts – cell-based, mouse embryonic fibroblasts, luminescence, dry powder, set 3, counter-screen for A1 inhibitor project, dose response (AID 504403)
Settings: Bax/Bak-/- MEF caspase activation, CaspaseGlo luminescence, 3 h
Procedure, shortened: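 Material: Bax/Bak-null MEF cells; Quantity: 2500 cells/well; Buffer or medium: RPMI-1640, 10% heat-inactivated FBS; Dosing: compound added by pin transfer; Timing: 3 h compound exposure, 37 °C, 5% CO2; Technique: Caspase-Glo luminescent caspase assay; Evaluation: caspase activation signal flagging off-target or toxic effects.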

[1] = measured here: test 2 replicate, at 35 µM, stronger effect = higher value

Row | Compound | caspase activation (at 35 µM (top of the series)) | caspase activation [1] | outcome [1]
1 | COc1ccc(CCNc2nc(N3CCOCC3)nc(N3CCOCC3)n2)cc1OC | 0.042% (inactive) | 0.071% | –
2 | COCCn1c(=O)c([N+](=O)[O-])c(Sc2ccc(C)cc2)c2ccccc21 | 0.682% (inactive) | -0.602% | –
3 | Cc1ccc(Sc2c([N+](=O)[O-])c(=O)n(Cc3ccccc3)c3ccccc23)cc1 | 1.91% (inactive) | -0.307% | –
4 | Cc1ccc(Sc2c(Sc3ccc(C)cc3)c3ccccc3n(C)c2=O)cc1 | -0.06% (inactive) | -0.477% | –
5 | Cn1c(=O)c([N+](=O)[O-])c(S(C)(=O)=O)c2ccccc21 | -0.102% (inactive) | -0.421% | –
6 | COc1nc2ccccc2c(Sc2ccc(C)cc2)c1[N+](=O)[O-] | 0.017% (inactive) | -0.171% | –
7 | Cn1c(=O)c(Sc2ccccn2)c(Sc2ccccn2)c2ccccc21 | 0.166% (inactive) | -0.337% | –
8 | CC1(C)CCC(c2ccc(Cl)cc2)=C(CN2CCN(c3ccc(C(=O)NS(=O)(=O)c4ccc(N[C@H](CCN5CCOCC5)CSc5ccccc5)c(S(=O)(=O)C(F)(F)F)c4)cc3)CC2)C1 | – | – | inactive
9 | O=c1[nH]c2ccccc2c(Cl)c1[N+](=O)[O-] | 0.348% (inactive) | 0.47% | –
10 | C/C(=N\Nc1nc(N2CCCCC2)nc(N2CCCCC2)n1)c1ccc(F)cc1 | -0.284% (inactive) | -0.01% | –
11 | CCn1c(=O)c(Sc2ccc(C)cc2)c(Sc2ccc(C)cc2)c2ccccc21 | 0.078% (inactive) | -0.17% | –
12 | COc1ccc(CCNc2nc(N3CCCC3)nc(N3CCCC3)n2)cc1OC | 0.084% (inactive) | 0.515% | –
13 | Cn1c(=O)c([N+](=O)[O-])c(Cl)c2ccccc21 | 0.366% (inactive) | -0.494% | –
14 | COc1c([N+](=O)[O-])c(=O)n(C)c2ccccc12 | 0.061% (inactive) | 0.257% | –
15 | O=C(COc1ccc(Cl)cc1Cl)NNc1nc(N2CCOCC2)nc(N2CCOCC2)n1 | -0.22% (inactive) | 0.018% | –
16 | CCn1c(=O)c([N+](=O)[O-])c(Cl)c2ccccc21 | 1.21% (inactive) | 3.07% | –
17 | CCn1c(=O)c([N+](=O)[O-])c(Sc2ccc(C)cc2)c2ccccc21 | -0.025% (inactive) | -0.559% | –
18 | O=c1c([N+](=O)[O-])c(Cl)c2ccccc2n1Cc1ccccc1 | -0.005% (inactive) | 3.16% | –
19 | Cc1ccc(Sc2c([N+](=O)[O-])c(=O)n(C)c3ccccc23)cc1 | 0.309% (inactive) | -0.613% | –
20 | O=c1[nH]c2ccccc2c(O)c1[N+](=O)[O-] | 0.504% (inactive) | -0.232% | –
21 | COc1nc2ccccc2c(Cl)c1[N+](=O)[O-] | 0.674% (inactive) | 0.222% | –
22 | Cc1ccc(S(=O)(=O)c2c([N+](=O)[O-])c(=O)n(C)c3ccccc23)cc1 | 0.276% (inactive) | 0.073% | –
23 | Cc1ccc(Sc2c(Sc3ccc(C)cc3)c3ccccc3n(Cc3ccccc3)c2=O)cc1 | 0.02% (inactive) | -0.616% | –
24 | COCCn1c(=O)c([N+](=O)[O-])c(Cl)c2ccccc21 | 0.693% (inactive) | -0.136% | –
25 | COc1ccc(N2CCN(c3nc(NCCc4ccc(OC)c(OC)c4)nc(N4CCOCC4)n3)CC2)cc1 | 0.143% (inactive) | 0.46% | –
26 | Cn1c(=O)c([N+](=O)[O-])c(Sc2ccccn2)c2ccccc21 | 0.303% (inactive) | 0.033% | –
27 | COCCn1c(=O)c(Sc2ccc(C)cc2)c(Sc2ccc(C)cc2)c2ccccc21 | -0.103% (inactive) | -0.586% | –
